{"source": "PubChem BioAssay AID588798", "about": "(Johns Hopkins Ion Channel Center, 2011)", "note": "pIC50: −log10 of the molar value. The source made the active and inactive calls.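 How the source made its calls: active means peak inhibition of the KCNQ2 potassium channel above 30% at some tested dose, plus a fitted dose response curve; inactive means no inhibition at any dose, or no curve.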", "data": [{"molecular_target": "Potassium voltage-gated channel subfamily KQT member 2 (Rattus norvegicus) (UniProt O88943)", "sequence (O88943 whole entry, looked up)": "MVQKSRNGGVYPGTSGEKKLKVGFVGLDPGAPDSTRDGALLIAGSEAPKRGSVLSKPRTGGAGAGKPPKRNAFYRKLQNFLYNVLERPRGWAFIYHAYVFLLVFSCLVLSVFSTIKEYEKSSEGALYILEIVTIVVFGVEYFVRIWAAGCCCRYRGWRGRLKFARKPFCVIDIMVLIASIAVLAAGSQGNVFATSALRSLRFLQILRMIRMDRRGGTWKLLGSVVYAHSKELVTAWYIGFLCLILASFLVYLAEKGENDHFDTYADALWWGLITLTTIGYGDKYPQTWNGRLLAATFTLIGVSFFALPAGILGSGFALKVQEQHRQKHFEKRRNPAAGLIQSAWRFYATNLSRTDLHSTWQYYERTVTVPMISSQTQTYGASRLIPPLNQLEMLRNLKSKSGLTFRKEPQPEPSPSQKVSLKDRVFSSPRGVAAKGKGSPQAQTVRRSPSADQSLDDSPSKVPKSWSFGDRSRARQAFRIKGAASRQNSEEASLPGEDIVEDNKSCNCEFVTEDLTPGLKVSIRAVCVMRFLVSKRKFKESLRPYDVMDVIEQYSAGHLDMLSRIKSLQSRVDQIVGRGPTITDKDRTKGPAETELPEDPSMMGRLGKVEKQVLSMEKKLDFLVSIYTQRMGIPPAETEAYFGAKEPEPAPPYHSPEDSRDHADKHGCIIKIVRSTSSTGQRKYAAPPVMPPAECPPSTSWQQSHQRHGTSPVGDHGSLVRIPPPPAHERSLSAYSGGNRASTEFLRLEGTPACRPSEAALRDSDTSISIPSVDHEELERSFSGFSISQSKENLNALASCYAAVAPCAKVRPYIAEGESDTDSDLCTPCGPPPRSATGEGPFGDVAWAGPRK", "assay": "rat KCNQ2 channel inhibition, SAR follow-up, selectivity assay for KCNK9 inhibitor project, cell-based, FluxOR thallium flux, CRC set 3 (AID 588798)", "conditions": "KCNQ2-expressing cells, FluxOR thallium flux fluorescence", "outline": "(§1)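 test system = CHO cells expressing rat KCNQ2 potassium channel | compound dosing = concentration-response series | incubation = dye loading 90 min, compound pre-incubation 20 min, both room temperature | technique = FluxOR thallium-sensitive dye, kinetic fluorescence reading | read-out = normalised fluorescence change ratio and IC50 | repeats = duplicate or more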", "values": [{"compound": "CC(C1CC2CCC1C2)n1c(SCc2ccccc2)nnc1-c1ccco1", "note": "(stereo not drawn)", "pIC50": 4.74}]}, {"molecular_target": "Potassium voltage-gated channel subfamily KQT member 2 (Rattus norvegicus) (UniProt O88943)", "assay": "rat KCNQ2 channel inhibition, SAR follow-up, selectivity assay for KCNK9 inhibitor project, cell-based, FluxOR thallium flux, CRC set 3 (AID 588798)", "conditions": "KCNQ2-expressing cells, FluxOR thallium flux fluorescence; at 30 µM (top of the series)", "outline": "as §1", "values": [{"compound": "COc1ccccc1C(=O)Nc1cccc(NC(=O)c2cccc3ccccc23)c1", "thallium flux ratio, lower = inhibition": "inactive"}, {"compound": "S=c1[nH]nc(-c2ccco2)n1C1CC2CCC1C2", "note": "(stereo not drawn)", "thallium flux ratio, lower = inhibition": "inactive"}, {"compound": "COc1ccc(CCSc2nnc(-c3ccco3)n2C(C)C2CC3CCC2C3)cc1OC", "note": "(stereo not drawn)", "thallium flux ratio, lower = inhibition": "inactive"}, {"compound": "CC(C1CC2CCC1C2)n1c(SCC(=O)c2ccc(Cl)c(Cl)c2)nnc1-c1ccco1", "note": "(stereo not drawn)", "thallium flux ratio, lower = inhibition": "inactive"}, {"compound": "CC(CCC1CCCC1)n1c(-c2ccco2)n[nH]c1=S", "note": "(stereo not drawn)", "thallium flux ratio, lower = inhibition": "inactive"}, {"compound": "C[C@H](C1CCCCC1)n1c(-c2ccco2)n[nH]c1=S", "thallium flux ratio, lower = inhibition": "inactive"}, {"compound": "CC(C1CC2CCC1C2)n1c(-c2ccccc2F)n[nH]c1=S", "note": "(stereo not drawn)", "thallium flux ratio, lower = inhibition": "inactive"}, {"compound": "CC(C1CC2CCC1C2)n1c(SCC#N)nnc1-c1cccs1", "note": "(stereo not drawn)", "thallium flux ratio, lower = inhibition": "inactive"}, {"compound": "CC(C1CCCCC1)n1c(-c2ccco2)n[nH]c1=S", "note": "(stereo not drawn)", "thallium flux ratio, lower = inhibition": "inactive"}, {"compound": "COc1cccc(Cc2n[nH]c(=S)n2C(C)C2CC3CCC2C3)c1", "note": "(stereo not drawn)", "thallium flux ratio, lower = inhibition": "inactive"}, {"compound": "CC(C1CC2CCC1C2)N(C)C(=O)c1ccco1", "note": "(stereo not drawn)", "thallium flux ratio, lower = inhibition": "inactive"}, {"compound": "CC(NC(=O)c1ccco1)C1CC2CCC1C2", "note": "(stereo not drawn)", "thallium flux ratio, lower = inhibition": "inactive"}, {"compound": "CC(C1CC2CCC1C2)n1c(-c2cccn2C)n[nH]c1=S", "note": "(stereo not drawn)", "thallium flux ratio, lower = inhibition": "inactive"}, {"compound": "CC(C1CC2CCC1C2)n1c(-c2ccco2)nnc1C(F)(F)F", "note": "(stereo not drawn)", "thallium flux ratio, lower = inhibition": "inactive"}, {"compound": "CC(C1CC2CCC1C2)n1c(-c2ccco2)n[nH]c1=O", "note": "(stereo not drawn)", "thallium flux ratio, lower = inhibition": "inactive"}, {"compound": "CC(C)Oc1ccccc1C(=O)Nc1cccc(NC(=O)c2ccccc2OC(F)(F)F)c1", "thallium flux ratio, lower = inhibition": "inactive"}, {"compound": "S=c1[nH]nc(-c2ccco2)n1CC1CC2CCC1C2", "note": "(stereo not drawn)", "thallium flux ratio, lower = inhibition": "inactive"}, {"compound": "CC(C1C2CCC1CC2)n1c(-c2ccco2)n[nH]c1=S", "note": "(stereo not drawn)", "thallium flux ratio, lower = inhibition": "inactive"}, {"compound": "CC(C1CC2CCC1C2)n1c(-c2ccco2)n[nH]c1=S", "note": "(stereo not drawn)", "thallium flux ratio, lower = inhibition": "inactive"}, {"compound": "CC(c1cccc2ccccc12)n1c(-c2ccco2)n[nH]c1=S", "note": "(stereo not drawn)", "thallium flux ratio, lower = inhibition": "inactive"}, {"compound": "CC(C1CC2CCC1C2)n1c(-c2ccccn2)n[nH]c1=S", "note": "(stereo not drawn)", "thallium flux ratio, lower = inhibition": "inactive"}, {"compound": "COc1cccc(C(=O)CSc2nnc(-c3ccco3)n2C(C)C2CC3CCC2C3)c1", "note": "(stereo not drawn)", "thallium flux ratio, lower = inhibition": "inactive"}, {"compound": "COc1cc(OC)cc(-c2n[nH]c(=S)n2C(C)C2CC3CCC2C3)c1", "note": "(stereo not drawn)", "thallium flux ratio, lower = inhibition": "inactive"}, {"compound": "CSc1nnc(-c2ccco2)n1C(C)C1CC2CCC1C2", "note": "(stereo not drawn)", "thallium flux ratio, lower = inhibition": "inactive"}, {"compound": "COc1ccc(C(=O)CSc2nnc(-c3ccco3)n2C(C)C2CC3CCC2C3)cc1", "note": "(stereo not drawn)", "thallium flux ratio, lower = inhibition": "inactive"}, {"compound": "COc1ccc(C(=O)CSc2nnc(-c3ccco3)n2C(C)C2CC3CCC2C3)cc1OC", "note": "(stereo not drawn)", "thallium flux ratio, lower = inhibition": "inactive"}, {"compound": "CC(C1CC2CCC1C2)n1cnnc1-c1ccco1", "note": "(stereo not drawn)", "thallium flux ratio, lower = inhibition": "inactive"}, {"compound": "CC(C1CC2CCC1C2)n1c(SCC(=O)c2ccc3c(c2)OCO3)nnc1-c1ccco1", "note": "(stereo not drawn)", "thallium flux ratio, lower = inhibition": "inactive"}, {"compound": "CC(C1CC2CCC1C2)n1c(-c2ccncc2)n[nH]c1=S", "note": "(stereo not drawn)", "thallium flux ratio, lower = inhibition": "inactive"}, {"compound": "C[C@@H](C1CCCCC1)n1c(-c2ccco2)n[nH]c1=S", "thallium flux ratio, lower = inhibition": "inactive"}, {"compound": "CC(C1CC2CCC1C2)n1c(-c2cccc(F)c2)n[nH]c1=S", "note": "(stereo not drawn)", "thallium flux ratio, lower = inhibition": "inactive"}, {"compound": "CC(C1CC2CCC1C2)n1c(-c2ccc(N(C)C)cc2)n[nH]c1=S", "note": "(stereo not drawn)", "thallium flux ratio, lower = inhibition": "inactive"}, {"compound": "CC(C1CC2CCC1C2)n1c(SCC(=O)c2ccccc2)nnc1-c1ccco1", "note": "(stereo not drawn)", "thallium flux ratio, lower = inhibition": "inactive"}, {"compound": "COc1cccc(-c2n[nH]c(=S)n2C(C)C2CC3CCC2C3)c1OC", "note": "(stereo not drawn)", "thallium flux ratio, lower = inhibition": "inactive"}, {"compound": "CC(CC1CC2CCC1C2)n1c(-c2ccco2)n[nH]c1=S", "note": "(stereo not drawn)", "thallium flux ratio, lower = inhibition": "inactive"}, {"compound": "COc1ccccc1C(=O)Nc1cc(NC(=O)c2ccccc2C(C)C)ccc1F", "thallium flux ratio, lower = inhibition": "inactive"}, {"compound": "CC(C1CC2CCC1C2)n1c(-c2cccs2)n[nH]c1=S", "note": "(stereo not drawn)", "thallium flux ratio, lower = inhibition": "inactive"}, {"compound": "CC(C1CC2CCC1C2)n1c(-c2cccnc2)n[nH]c1=S", "note": "(stereo not drawn)", "thallium flux ratio, lower = inhibition": "inactive"}, {"compound": "COc1cccc(-c2nnc(S(C)(=O)=O)n2C(C)C2CC3CCC2C3)c1", "note": "(stereo not drawn)", "thallium flux ratio, lower = inhibition": "inactive"}, {"compound": "CC(C1CC2CCC1C2)n1c(SC(F)F)nnc1-c1ccco1", "note": "(stereo not drawn)", "thallium flux ratio, lower = inhibition": "inactive"}, {"compound": "CC(C)c1ccccc1C(=O)Nc1cccc(NC(=O)c2ccccc2OC(F)(F)F)c1", "thallium flux ratio, lower = inhibition": "inactive"}, {"compound": "CC(C1CC2CCC1C2)n1c(-c2cccc(N(C)C)c2)n[nH]c1=S", "note": "(stereo not drawn)", "thallium flux ratio, lower = inhibition": "inactive"}]}]}
